A selection: hits, their analogues and other compounds. The true share with any hit is near 1.7%.
HNF4A DNA FP: change in binding of human HNF4A to DNA, primary screen, biochemical, fluorescence polarization, FITC-DNA. Hepatocyte nuclear factor 4-alpha (Homo sapiens), P41235. 1 h. activity change, % at 10 µM. 0.3% of 360,000 active; in the data active means activity change above about 30%, passing the limit was not always enough
Target sequence (P41235 whole entry, looked up): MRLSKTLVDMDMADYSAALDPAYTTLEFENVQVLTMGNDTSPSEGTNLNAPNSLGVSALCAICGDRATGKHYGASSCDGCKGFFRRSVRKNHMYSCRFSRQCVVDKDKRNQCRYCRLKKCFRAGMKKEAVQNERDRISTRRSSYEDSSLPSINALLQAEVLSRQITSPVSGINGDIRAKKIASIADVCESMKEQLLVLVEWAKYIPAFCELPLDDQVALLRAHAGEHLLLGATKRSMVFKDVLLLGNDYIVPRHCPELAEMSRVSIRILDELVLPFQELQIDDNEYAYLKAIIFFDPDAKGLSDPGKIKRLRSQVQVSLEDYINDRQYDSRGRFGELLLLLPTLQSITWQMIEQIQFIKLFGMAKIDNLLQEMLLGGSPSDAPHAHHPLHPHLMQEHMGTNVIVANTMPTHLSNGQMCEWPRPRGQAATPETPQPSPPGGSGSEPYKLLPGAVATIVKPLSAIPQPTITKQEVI
Tb MetRS inh: T. brucei MetRS inhibitors, primary screen, biochemical, luminescence; methionyl-tRNA synthetase (Trypanosoma brucei brucei); purified T. brucei MetRS, ATP depletion, Kinase-Glo luminescence; inhibition, % at 11.9 µM; 0.4% of 360,000 active; AID 624268, 2012;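 active means inhibition above a per-plate cutoff of the control wells' mean inhibition plus 3 SD, cut at about 5.5% in these data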
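Test system: purified T. brucei MetRS enzyme. Also added: ATP, methionine and E. coli bulk tRNA substrates. Compound: 11.9 µM single point. Schedule: 15 min enzyme-compound preincubation, 2 h reaction, 10 min detection, 25 °C. Signal: luciferase luminescence of residual ATP, Kinase-Glo. Evaluation: percent inhibition versus plate control medians. Controls: DMSO wells, low control.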
CSN inh: inhibitors of CSN-mediated cullin deneddylation, primary screen, biochemical, fluorescence polarization, uHTS; inhibition, % at 12.5 µM; Purified CSN, SCF-Nedd8-OG deneddylation; AID 651999, 2013; COP9 signalosome complex subunit 5 (Homo sapiens), Q92905; 0.38% of 360,000 active;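 active means pattern-corrected inhibition above about 35%, with an unprinted fluorescence ratio check between 0.5 and 1.5, limit read from the data, passing the limit was not always enough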
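Material: purified human Csn5 enzyme expressed in HEK293T cells / Medium: Tris buffer pH 7.5, NaCl, DTT, Tween-20, trehalose, ovalbumin / Compound dosing: 12.5 µM single point / Schedule: 90 min incubation of compound, enzyme and substrate at room temperature / Signal: fluorescence polarization of the substrate / Control set: no-enzyme wells high, enzyme-with-substrate wells low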
TPT1 inh: Candida albicans TPT1 enzyme inhibitors, primary screen, biochemical, fluorescence polarization. 0.81% of 300,000 active. tRNA 2'-phosphotransferase TPT1 (Candida albicans SC5314). recombinant caTPT1, FP RNA substrate dephosphorylation. inhibition, % at 5 µM. AID 1962, 2009;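 active means inhibition above the mean of all tested compounds plus 3 SD, set per screening campaign, cut at about 24% in these data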
IDE cell activ: human IDE activators in live cells, primary screen, fluorescence polarization, HEK cells, FAbeta-B substrate | Insulin-degrading enzyme (Homo sapiens), P14735 | FAbeta-B cleavage; 0% vehicle, 100% cell-free pure enzyme wells | activation, % at 5.96 µM | 0.073% of 340,000 active;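 active means activation above the mean of all tested compounds plus 3 SD, set per screening campaign, cut at about 17% in these data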
IDE inh: human IDE inhibitors in live cells, primary screen, fluorescence polarization, HEK cells, FAbetaB substrate; Insulin-degrading enzyme (Homo sapiens), P14735; FAbetaB cleavage; inhibition, % at 5.59 µM; 0.41% of 320,000 active; AID 434962, 2010;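 active means percent inhibition above the average of all tested compounds plus 3 SD, set per screening campaign, cut at about 16% in these data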;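 further: IDE supplied by intact live HEK cells; FP after avidin binding of uncleaved biotin substrate so inhibition keeps polarization high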
caTPT1 confirm: Candida albicans TPT1 inhibitors, confirmation, biochemical, fluorescence polarization, triplicate; AID 2149, 2009; inhibition, % at 5 µM; shares compounds with TPT1 inh; 74% of 2,400 active; recombinant caTPT1, RNase T1 coupled;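 active means inhibition above the primary screen limit, the mean inhibition of all tested compounds plus 3 SD, cut at about 25% in these data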
RNase T1 counter: RNase T1 inhibitors, counter-screen for TPT1 inhibitor project, biochemical, fluorescence polarization; RNase T1 cleavage, 1536-well; inhibition, % at 5 µM; 83% of 2,400 active; shares compounds with TPT1 inh; AID 2153, 2009;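 active means inhibition above the solvent-only control well mean plus 3 SD, limit set per screening run, cut at about 23% in these data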;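 further: inhibitors block cleavage so intact labeled substrate keeps polarization high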
Of the large screens only hits and unclear results are named; the others gave an inactive call (follow-up assays come after a bar, where shown); ! = a repeat was not active.

CN(C)/C=C/C(=O)C(Cl)(Cl)Cl	HNF4A DNA FP 38
CCOP(=S)(NN(Cc1ccccc1)C(=O)c1ccccc1)OCC	none
O=C(NC1CCCCC1)N1Cc2cc(-c3cccc(F)c3)ccc2-n2nncc2C1	CSN inh 145 (no result: TPT1 inh, IDE cell activ, IDE inh)
COc1ccc(/C=C2/C(=O)NC(=O)N(Cc3ccco3)C2=O)cc1	TPT1 inh 33 (no result: HNF4A DNA FP, Tb MetRS inh, CSN inh, IDE cell activ)
O=C1CC(=O)N(Cc2ccccc2)C(=S)N1	none
COC(=O)C1=C(c2ccc(Cl)c(C(F)(F)F)c2)C[C@@H]2CC[C@H]1N2C(=O)NCc1ccco1	none (no result: TPT1 inh)
CC1CCC(C(C)C)C(OC(=O)Cn2c(COc3ccccc3)[n+](C)c3ccccc32)C1 (centres undefined)	IDE cell activ 21
CN1C(=O)C(=Cc2sc(=O)n(-c3ccccc3)c2N(C)C)C(=O)N(C)C1=O	TPT1 inh 42 | caTPT1 confirm 53 | RNase T1 counter 71
O=C1NC(=S)N(c2ccc(F)cc2)C(=O)/C1=C\c1ccoc1	none (no result: TPT1 inh, IDE inh)
Cc1cccc(-n2c(O)c(C=Nc3ccc(S(N)(=O)=O)cc3)c(=O)[nH]c2=O)c1	TPT1 inh 30 | caTPT1 confirm inactive | RNase T1 counter inactive
Cc1nc2ccccc2c(=O)n1-c1ccc(C(=O)O)cc1	IDE cell activ 18
Nc1ccc(Cc2ccc(N)cc2)cc1	none (no result: TPT1 inh, IDE inh)
OC(CNC1CCCCC1)C(F)(F)F (centres undefined)	IDE cell activ 20
CN1CCN(C(=O)COc2ccc(S(=O)(=O)Nc3ccc(F)cc3)cc2)CC1	HNF4A DNA FP 43
CCn1nc(-c2ccccc2)nc2c(=O)n(C)c(=O)nc1-2	Tb MetRS inh 27
CCCC1(CC(C)CC)C(=O)NC(=O)NC1=O (centres undefined)	none (no result: TPT1 inh, IDE cell activ, IDE inh)
Cn1cccc1/C=C1\C(=O)NC(=O)N(Cc2ccco2)C1=O	none (no result: TPT1 inh, IDE inh)
CCOP(=O)(NC(C)C)Oc1ccc(SC)c(C)c1 (centres undefined)	none (no result: TPT1 inh, IDE inh)
Cc1ccc2c(c1)=C/C(=C\c1c(O)[nH]c(=S)[nH]c1=O)C(=O)N=2	IDE inh 16 (no result: HNF4A DNA FP, Tb MetRS inh, CSN inh, IDE cell activ)
Cn1cc[n+](C)c1P(=S)(c1ccccc1)c1ccccc1	none
COC(=O)C1=C(c2cc3ccccc3s2)C[C@@H]2CC[C@H]1N2C(=O)N1CCC(O)CC1	none
Cc1cc(C=C2C(=O)N(C)C(=O)N(C)C2=O)c(C)n1-c1ccccc1	none
CCCCCCn1c(O)c(C=Nc2ccccc2N2CCOCC2)c(=O)[nH]c1=S	HNF4A DNA FP 74 (no result: IDE cell activ)
CCOc1cc(CNCCc2c[nH]c3ccccc23)cc(Cl)c1OC	none
CCN1CCN(C(=O)COc2ccc(S(=O)(=O)NC(C)C)cc2)CC1	none
CC(C)(C)N1C(=O)NC(=O)/C(=C\c2ccc3c(c2)CCN3CCCCl)C1=O	CSN inh 39
Cc1c(P(=S)(c2ccccc2)c2ccccc2)[n+]2ccccc2n1C	CSN inh 74! (no result: TPT1 inh, IDE inh)
COC(=O)C1=C(c2ccc(F)cc2OCc2ccccc2)C[C@@H]2CC[C@H]1N2C(=O)N1CCOCC1	none (no result: TPT1 inh)
c1ccc(CNC2CCCCCCC2)cc1 (tested in a mixture with another compound)	none (no result: TPT1 inh, IDE inh)
Cc1cccc(C)c1-n1nnnc1C(c1cccs1)N1CCC(n2c(=O)[nH]c3ccccc32)CC1 (centres undefined)	CSN inh 68 (no result: TPT1 inh, IDE cell activ, IDE inh)
O=C1NC(=S)N(c2ccc(F)cc2)C(=O)/C1=C/c1ccco1	TPT1 inh 78 (no result: HNF4A DNA FP, Tb MetRS inh, CSN inh, IDE cell activ)
